Our source for the IC50 values is ChEMBL document CHEMBL3861966, “Di-nor- and 17-nor-pimaranes from Icacina trichantha” (J Nat Prod, 2016).

Usually IC50 stands for the concentration needed to halve the response being measured.

Structures are written as SMILES.

Format in all cases: functional, cell-based
A short description of assay [1]: Cytotoxicity against human MDA-MB-231 cells assessed as decrease in cell viability after 72 hrs by cell titer 96 one solution assay. The note with it: MDA-MB-231, 72 h. In short, it runs like this: (§1)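 Cells grown at 37 °C, 5% CO2 in RPMI 1640 with 10% FBS, penicillin 100 units/mL, streptomycin 100 μg/mL. Log-phase cells trypsinized, washed twice, seeded at 5000/well, left overnight. DMSO-dissolved samples added at 20, 4, 0.8, 0.16, 0.032 μM (final DMSO 0.5%). After 72 h at 37 °C, viable cells read by MTS-type absorbance kit. IC50 in μM relative to DMSO control.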

Assay [2] is described as follows: Cytotoxicity against human OVCAR3 cells assessed as decrease in cell viability after 72 hrs by cell titer 96 one solution assay. The note with it: OVCAR-3, 72 h. In short, it runs like this:
as §1

Assay [3] is described as follows: Cytotoxicity against human MDA-MB-435 cells assessed as decrease in cell viability after 72 hrs by cell titer 96 one solution assay. The note with it: MDA-MB-435, 72 h. In short, it runs like this: as §1

Turning to `C[C@]12C(=O)O[C@@H]3[C@@H](O)[C@H]4c5occc5C(=O)C[C@H]4[C@]4(CO[C@@]1(O)[C@@H](O)C4)[C@@H]32`, the IC50 in assay [1] amounted to 7.6 µM; in assay [2] it was 7.53 µM; in assay [3], 2910 nM.

Take `CC[C@]1(O)C[C@@H]2CN(CCc3c([nH]c4ccccc34)[C@@](C(=O)OC)(c3cc4c(cc3OC)N(C)[C@H]3[C@@](O)(C(=O)OC)[C@H](OC(C)=O)[C@]5(CC)C=CCN6CC[C@]43[C@@H]65)C2)C1` [VINBLASTINE]: the IC50 in assay [3] was 0.49 nM.

Turning to `COc1cc2c(c3occc13)[C@H]1OC3O[C@@]4(O)CC[C@@]23[C@H]2[C@@H]1OC(=O)[C@]24C`, the values for the IC50 in assay [1], in assay [2] and in assay [3] were more than 20 µM, more than 20 µM and more than 20000 nM, respectively.

With `COc1cc2c(c3occc13)[C@@H](O)[C@@]1(O)OC[C@@]23CCC(=O)[C@@H](C)[C@@H]31`, the IC50 was more than 20 µM in assay [1], more than 20 µM in assay [2] and more than 20000 nM in assay [3].

For `COc1cc2c(c3occc13)[C@H](O)[C@H]1OC(=O)[C@]3(C)[C@H]1[C@]21CC[C@]3(O)OC1`, the IC50 in assay [1] was more than 20 µM; in assay [2] it was more than 20 µM; in assay [3] it was more than 20000 nM.

In the case of `COc1cc2c(c(O)c1C=O)C[C@H]1OC(=O)[C@]3(C)[C@H]1[C@]21CC[C@]3(O)OC1`, the IC50 in assay [1] is more than 20 µM; in assay [2] it was more than 20 µM; in assay [3] it was more than 20000 nM.

For the compound `C[C@]12C(=O)O[C@@H]3C[C@H]4C5=C(CC[C@H]4[C@]4(CO[C@@]1(O)[C@@H](O)C4)[C@@H]32)C(=O)CO5`, the IC50 in assay [1] was found to be 2.85 µM; in assay [2], 3.23 µM; in assay [3] it was 1480 nM.
